From ChEMBL document CHEMBL1147096, “Activities of DL-alpha-difluoromethylarginine and polyamine analogues against Cryptosporidium parvum infection in a T-cell receptor alpha-deficient mouse model” (2007)
Activity calls are given as the source filed them. No cut-off for these calls is given here.

Experiments:
Cryptosporidium parvum [1] = test: Anticryptosporidial activity against Cryptosporidium parvum infected TCR alpha deficient-mouse assessed as prevention of oocyst shedding at 20 mg/kg/day after 7 days; type: functional
Outline: (§1)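 Seven-day-old TCR-α-deficient mice were gavaged with 2 × 10^4 oocysts, and infection was confirmed in feces one week later. Treatment ran for 7 days: 20 or 134 mg/kg once daily, or 16 mg/kg twice daily. Controls received PBS. Seven days after treatment, fecal smears were stained with carbol fuchsin and scored for oocysts (×400). Ileal and cecal H&E sections were scored 0–2. Shedding was compared by Fisher's exact test.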

Mus musculus [2] = test: Ratio of intestinal epithelial ODC activity to SSAT activity in Swiss-Webster mouse at 2 mg, po after 72 hrs; type: functional
Outline: (§2)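 The ratio was calculated from ODC (14CO2 release from [14C]ornithine) and SSAT (acetylation of spermine by [14C]acetyl-CoA) specific activities. Both were measured in intestinal homogenates from Swiss-Webster mice dosed once daily with CGC-11157 p.o. or i.p. and sampled at 48, 72 or 96 h.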

Cryptosporidium parvum [3] = test: Anticryptosporidial activity against Cryptosporidium parvum infected TCR alpha deficient-mouse assessed as prevention of oocyst shedding at 16 mg/kg twice a day after 7 days; type: functional; outline: as §1
Mus musculus [4] = test: Activity of intestinal epithelial ODC in Swiss-Webster mouse at […], ip after 96 hrs; type: functional
Outline: (§3)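 Swiss-Webster mice were dosed with CGC-11157 once daily at 20 mg/kg p.o. by feeding needle or 2 mg/kg i.p. They were killed at 48, 72 or 96 h. Intestines were washed in PBS (pH 6.7) and homogenized on ice in 40 mM Tris-HCl (pH 6.7). ODC was measured as 14CO2 trapped from L-[14C]ornithine in 0.2 M acetate (pH 6.5), 60 μM pyridoxal phosphate, 3 mg/ml BSA and 125 μg protein, 30 min at 37°C. Results are in nmol/min/mg protein ± SD.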

Mus musculus [5] = test: Activity of intestinal epithelial SSAT in Swiss-Webster mouse at […], ip after 96 hrs; type: functional
Outline: (§4)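 Intestinal homogenates came from Swiss-Webster mice given CGC-11157 once daily (20 mg/kg p.o. or 2 mg/kg i.p.) and killed at 48, 72 or 96 h. SSAT was measured as [1-14C]acetyl-CoA incorporation into monoacetylspermine in Bicine (pH 8.0), with 16.5 μM labeled plus 1 mM acetyl-CoA, 2 mM spermine and 100 μg protein, 60 min at 37°C. Products were bound on cellulose phosphate discs and counted. Results are in nmol/min/mg protein ± SD.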

Mus musculus [6] = test: Activity of intestinal epithelial SSAT in Swiss-Webster mouse at 0.2 mg, ip after 48 hrs; type: functional; outline: as §4
Mus musculus [7] = test: Ratio of intestinal epithelial ODC activity to SSAT activity in Swiss-Webster mouse at 2 mg, po after 48 hrs; type: functional; outline: as §2
Mus musculus [8] = test: Activity of intestinal epithelial ODC in Swiss-Webster mouse at 0.2 mg, ip after 72 hrs; type: functional; outline: as §3
Cryptosporidium parvum [9] = test: Prevention of Cryptosporidium parvum infection in TCR alpha deficient-mouse pretreated with 20 mg/kgday, po for 2 days prior to oocyst infection and continued for 5 days; type: functional; details: dose 20 mg/kg
Outline: (§5)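 Suckling TCR-α-deficient mice (6–8 per group) were treated once daily for 2 days, challenged with 2 × 10^4 oocysts, and treated for 5 more days at the same dose (20 or 50 mg/kg). Controls received PBS. Fecal oocyst shedding was checked 10 days after treatment by carbol fuchsin smear. Ileal and cecal H&E sections were scored 0–2 and analyzed by Fisher's exact test and ANOVA.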

Mus musculus [10] = test: Ratio of intestinal epithelial ODC activity to SSAT activity in Swiss-Webster mouse at 0.2 mg, ip after 72 hrs; type: functional; outline: as §2
Mus musculus [11] = test: Ratio of intestinal epithelial ODC activity to SSAT activity in Swiss-Webster mouse at 0.2 mg, ip after 96 hrs; type: functional; outline: as §2
Mus musculus [12] = test: Activity of intestinal epithelial SSAT in Swiss-Webster mouse at […], ip after 72 hrs; type: functional; outline: as §4
Mus musculus [13] = test: Activity of intestinal epithelial ODC in Swiss-Webster mouse at 0.2 mg, ip after 48 hrs; type: functional; outline: as §3
Mus musculus [14] = test: Ratio of intestinal epithelial ODC activity to SSAT activity in Swiss-Webster mouse at 2 mg, po after 96 hrs; type: functional; outline: as §2
Mus musculus [15] = test: Ratio of intestinal epithelial ODC activity to SSAT activity in Swiss-Webster mouse at 0.2 mg, ip after 48 hrs; type: functional; outline: as §2
Cryptosporidium parvum [16] = test: Effect on infection of HCT8 cells by Cryptosporidium parvum […] isolated from mouse treated with 134 mg/kg/day for 7 days assessed as viability of […]; type: functional, organism-based
Outline: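 Oocysts were recovered from TCR-α-deficient mice that had been infected, then treated with 134 mg/kg once daily for 7 days. Viability was judged by whether the oocysts could establish infection in an HCT-8 cell monolayer in vitro.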

Cryptosporidium parvum [17] = test: Prevention of Cryptosporidium parvum infection in TCR alpha deficient-mouse pretreated with 50 mg/kg/day, po for 2 days prior to oocyst infection and continued for 5 days; type: functional, organism-based; outline: as §5
Cryptosporidium parvum [18] = test: Anticryptosporidial activity against Cryptosporidium parvum infected TCR alpha deficient-mouse assessed as prevention of oocyst shedding at 134 mg/kg/day after 7 days; type: functional; outline: as §1

Structure (SMILES): CCNCCCCNCCCCNCCCCNC/C=C\CNCCCCNCCCCNCCCCNCC
- Activity (Cryptosporidium parvum [1]): 50%
- Ratio (Mus musculus [2]): 1.55
- Activity (Cryptosporidium parvum [3]): 50%
- Activity (Mus musculus [4]): 0.16 nmol/mg/min
- Activity (Mus musculus [5]): 0.04 nmol/mg/min
- Activity (Mus musculus [6]): 0.081 nmol/mg/min
- Ratio (Mus musculus [7]): 0.99
- Activity (Mus musculus [8]): 0.034 nmol/mg/min
- Activity (Cryptosporidium parvum [9]): 50%
- Ratio (Mus musculus [10]): 1
- Ratio (Mus musculus [11]): 4
- Activity (Mus musculus [12]): 0.034 nmol/mg/min
- Activity (Mus musculus [13]): 0.079 nmol/mg/min
- Ratio (Mus musculus [14]): 2.9
- Ratio (Mus musculus [15]): 0.97

Structure (SMILES): NCCCC(N)(C(=O)O)C(F)F (racemic) [EFLORNITHINE]
- Activity (Cryptosporidium parvum [1]): 33%

Structure (SMILES): CCNCCCCNCCCCNCCCCNCCCCNC/C=C/CNCCCCNCCCCNCCCCNCCCCNCC
- Activity (Cryptosporidium parvum [16]): inactive

Structure (SMILES): CCNCCCNC/C=C\CNCCCNCC
- Activity (Cryptosporidium parvum [17]): Active
- Activity (Cryptosporidium parvum [18]): Toxic
